ROMK mod: modulates human ROMK potassium channel activity; B-score at 10 µM; Tet-inducible ROMK, thallium flux fluorescence; actives lie on both sides; P48048; 130,000 compounds, 2% hits; AID 1918;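 active means signal ratio slope over the read window, or its plate-corrected B-score, at least 3 SD from the plate mean, either direction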;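 further: B-score of the F/F0 ratio slope over 7 to 12 s after thallium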
Target sequence (P48048 whole entry, looked up): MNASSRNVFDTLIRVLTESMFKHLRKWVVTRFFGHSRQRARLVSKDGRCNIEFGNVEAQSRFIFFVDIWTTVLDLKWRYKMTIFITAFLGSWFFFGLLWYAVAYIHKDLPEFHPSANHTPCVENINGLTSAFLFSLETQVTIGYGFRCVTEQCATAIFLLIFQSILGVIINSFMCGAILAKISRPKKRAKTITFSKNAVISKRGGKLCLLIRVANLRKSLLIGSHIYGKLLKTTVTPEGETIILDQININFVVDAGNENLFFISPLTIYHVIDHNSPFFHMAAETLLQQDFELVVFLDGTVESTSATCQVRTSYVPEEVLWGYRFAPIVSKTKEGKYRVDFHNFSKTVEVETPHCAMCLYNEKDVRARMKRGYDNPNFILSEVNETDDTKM
Diaphorase inh: inhibits diaphorase or chemically oxidizes, flagging diaphorase assay artifacts. inhibition, % at 20 µM. 190,000 compounds, 0.69% hits. diaphorase resazurin-to-resorufin fluorescence, NADH, 16 min; bacterial (C. kluyveri) enzyme, not human. AID 1217;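 active means primary screen inhibition at 20 µM above a set limit, cut at about 50% in these data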
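Test system: diaphorase enzyme from Clostridium kluyveri; amount: diaphorase at 0.14 U/mL in enzyme working solution; detection: fluorescence of resorufin formed from resazurin, Ex 544/Em 590 nm; times: reaction incubation of 16 min at room temperature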
WT yeast gro inh: growth inhibition of WT yeast, mitochondrial fusion screen. AID 1362. inhibition, % at 10 µM. mitochondrial fusion phenotypic screen, WT strain. 190,000 compounds, 2.1% hits; in the data active means inhibition above about 58%; tested in S. cerevisiae
Diaph act CS: activates diaphorase or chemically reduces, flagging diaphorase assay artifacts; 190,000 compounds, 0.005% hits; Diaphorase/resazurin coupled assay, resorufin fluorescence, 16 min; hits give high values; 1 = vehicle wells, 0 = NADH-free wells; activation factor at 20 µM;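 active means diaphorase activity raised at least twofold by the compound at 20 µM; inactive means activation factor below 2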
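Assay system: bacterial diaphorase enzyme (C. kluyveri) / Input: enzyme 0.07 U/mL final / Medium: 50 mM HEPES pH 7.4 with 4.542 mM MgCl2, 0.005% Tween 20 / Doses: single compound dose of 20 µM, 1% DMSO final / Incubation: 16 min enzyme reaction, ambient temperature / Signal: fluorescence, excitation 544 nm and emission 590 nm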
KCC2 mod: modulates chloride dependent transport by human KCC2; Q9H2X9; KCC2 cells, thallium flux FluoZin-2 fluorescence; B-score of Tl+ flux slope (higher = more flux/activation; lower = inhibition) at 10 µM; 190,000 compounds, 2.2% hits; AID 1456;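 active means thallium flux slope and its plate-corrected score both differing from the plate sample mean at a set confidence after two filtering rounds, in either direction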;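 further: slope of fluorescence scaled to starting intensity during 10 to 20 s after thallium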
L major viab: inhibitors of Leishmania major promastigote growth. Leishmania major promastigotes, resazurin fluorescence viability. inhibition, % at 10 µM. 200,000 compounds, 9% hits. AID 1063; in the data active means inhibition above about 50%;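 further: promastigotes grown with compound for 44 hours at 28 °C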
Of the large screens only hits and unclear results are named; the others gave an inactive call. The list is not random: actives were taken first. Their share in the collection is about 12%.

CC(Nc1nc(N2CCNCC2)nc2ccccc12)c1ccccc1 (configuration not stated)	L major viab 100.3
O=C(COc1ccc2ccccc2c1CN1CCOCC1)N1CCc2ccccc21	KCC2 mod -7.9, L major viab 60 (no result: ROMK mod)
Cc1ccc(NC(=O)Nc2ccccc2)cc1[N+](=O)[O-]	none
CCOC(=O)c1cnc2ccc(C)cc2c1Sc1ccccc1	none (no result: ROMK mod)
Cc1ccc(S(=O)(=O)CCC(=O)NCCN2C(=O)S/C(=C\c3ccccc3)C2=O)cc1	none (no result: ROMK mod)
CCCCNC(=S)N1CCN(Cc2ccc3c(c2)OCO3)CC1	L major viab 75
NNc1nnnc2c1sc1nc(N3CCOCC3)c3c(c12)CCCC3	none (no result: Diaphorase inh, WT yeast gro inh, Diaph act CS, L major viab)
c1ccc2c(N3CCCCC3)nc(N3CCCCC3)nc2c1	L major viab 68.4 (no result: KCC2 mod)
C/C(=N\Nc1cccc([N+](=O)[O-])c1)c1cc(F)ccc1O	none (no result: ROMK mod, Diaphorase inh, WT yeast gro inh, Diaph act CS, L major viab)
NNC(=O)CCn1c2ccccc2c2ccccc21	none
CC(=O)Nc1c(NCC(C)C)c2ccccc2oc1=O	none (no result: ROMK mod)
COC(=O)c1cccc(NC(=S)NCc2ccc(F)cc2)c1	none
CCCCNC(=O)N1CCN(C/C=C/c2ccccc2)CC1	L major viab 53 (no result: ROMK mod)
CC(C)[C@H](NC(=O)c1ccccc1Cl)C(=O)Nc1nc(-c2ccccn2)cs1	L major viab 99
Cc1ccc(C(=O)N/C(=C\c2ccc(-c3cc(Cl)ccc3Cl)o2)C(=O)NCc2cccnc2)cc1	none
COc1ccccc1N(C)S(=O)(=O)c1ccc(C(=O)Nc2ccc3nc(C)sc3c2)cc1	L major viab 100
CCC1=Nc2cc(C(=O)NCc3ccco3)ccc2Sc2ccc(Cl)cc21	L major viab 68
COCC(C)NCC(=O)NC(C)CCc1ccccc1 (configuration not stated)	none
C[n+]1ccc(/C=C/c2ccccc2O)c2ccccc21	WT yeast gro inh 65, L major viab 99
O=Cc1cc2ccccc2nc1SCc1ccc(Cl)cc1	L major viab 97 (no result: ROMK mod)
COC(=O)c1c(-c2ccccc2)csc1NC1=NS(=O)(=O)c2ccccc21	L major viab 89 (no result: ROMK mod)
CCOCCCNC(=S)N1CCC(NC(=O)c2ccco2)CC1	none
Cc1cc(NC(=S)Nc2ccccc2)ccc1Br	L major viab 97.2 (no result: ROMK mod, KCC2 mod)
COc1ccc(C2/C=C\CN(C(=O)C3CCCC3)CC(=O)N2Cc2ccc(F)cc2)cc1 (configuration not stated)	none (no result: ROMK mod, Diaphorase inh, WT yeast gro inh, Diaph act CS, L major viab)
C/C(=N\NC(=O)CCc1c[nH]c2ccccc12)c1ccc([N+](=O)[O-])cc1	L major viab 61 (no result: ROMK mod)
O=c1[nH]c(CN2CCN(Cc3ccc4c(c3)OCO4)CC2)nc2ccccc12	L major viab 91.1
CCCCOC(=O)C1=C(C)Nc2ncnn2C1c1ccc(OCC)c(OC)c1 (configuration not stated)	none (no result: ROMK mod)
COc1ccc(O)c(-c2[nH]ncc2C(=O)c2ccccc2C)c1	none (no result: KCC2 mod)
Cn1c(CN2CCN(C(=O)c3ccc(F)cc3)CC2)nc2cc([N+](=O)[O-])ccc21	L major viab 64 (no result: ROMK mod)
COc1ccc(N(CCCN2C(=O)c3cccc4cccc(c34)C2=O)C(=O)c2cccc(OC)c2)cc1	Diaphorase inh 55.5 (no result: ROMK mod)
O=c1c(Cl)c(N2CCCCC2)cnn1-c1nc2ccccc2[nH]1	L major viab 60 (no result: ROMK mod)
OCCNNC(=S)NC1CC2C=CC1C2 (configuration not stated)	none (no result: ROMK mod, Diaphorase inh, WT yeast gro inh, Diaph act CS, L major viab)
CCOc1ccccc1NC(=O)C(OC(=O)c1ccc(CC)cc1)c1ccccc1 (configuration not stated)	none
Cc1cc(C)n(-c2ncnc3ccccc23)n1	none
CCOC(=O)c1c(OCCO)nn(-c2ccccc2)c1N	none
O=C(O)c1ccc(NC(=S)Nc2ccccc2)cc1	L major viab 91.2
Cc1cccc(C(=O)NC(=S)Nc2ccc(S(=O)(=O)N3CCN(C)CC3)cc2)c1	none (no result: ROMK mod)
CCN1CCN(c2nc(-c3ccncc3)nc3ccccc23)CC1	L major viab 100 (no result: ROMK mod)
COc1ccc(/C=C/C(=O)Nc2cc(S(=O)(=O)N3CCCCC3)ccc2N2CCCCC2)cc1OC	L major viab 97
Cc1cc(C)nc(SCCn2c(N3CCOCC3)nc3c2c(=O)[nH]c(=O)n3C)n1	none
CCC(C)NCC(O)COCc1ccc(Cl)cc1 (configuration not stated)	L major viab 60 (no result: ROMK mod)
C=CCOc1ccc(CNCCc2ccc(S(N)(=O)=O)cc2)cc1	none
NC(=O)C1CCN(C(=O)c2ccc3c(=O)n(Cc4ccco4)c(SCC(=O)c4ccccc4)nc3c2)CC1	none
O=C(NCC1CCCO1)c1cn(-c2ccccc2)nc1-c1ccccc1 (configuration not stated)	Diaphorase inh 58 (no result: ROMK mod)
O=C(Cc1ccccc1)NCc1cccnc1	none
CCc1ccccc1NC1c2ccccc2C(=O)N1Cc1ccco1 (configuration not stated)	none (no result: ROMK mod)
COc1cccc(CNC(=O)Cc2ccc(Br)cc2)c1	none (no result: ROMK mod)
Cc1cccc(C(=O)N2CCC(Cc3ccccc3)CC2)c1[N+](=O)[O-]	KCC2 mod -4.21, L major viab 52.6
Clc1cccc(-c2nc3nc4ccccc4nc3n2Cc2ccccc2)c1	L major viab 52
CCCC(=O)N1CCN(c2ccc(NC(=S)NC(=O)CC)cc2)CC1	none (no result: ROMK mod, KCC2 mod)
Cc1cccc(N2CCc3c2nc2ccc(Br)cc2c3N)c1	Diaphorase inh 77.8, L major viab 100.4
CCn1ccnc1CNCc1cn(-c2cc(C)ccc2C)nc1-c1ccccc1	L major viab 65 (no result: Diaphorase inh, Diaph act CS)
CCCCOc1ccc(C(=O)CCN2CCOCC2)cc1	L major viab 75.8
O=c1[nH]c(CSc2nnc(-c3ccncc3)n2Cc2ccco2)nc2ccccc12	none (no result: ROMK mod, KCC2 mod)
COc1cc(C2C=C(C34CC5CC(CC(C5)C3)C4)NC(=S)N2)cc(OC)c1OC (configuration not stated)	none
COc1ccccc1-c1cc(C(F)(F)F)nc(NCc2ccco2)n1	WT yeast gro inh 60.0 (no result: KCC2 mod)
COc1ccc(NS(=O)(=O)c2ccc(S(=O)(=O)N3CCCC3)cc2)cc1	L major viab 52.3
COc1ccc(/C=N/N=C2/NC(=O)CC(C(=O)O)S2)cc1 (configuration not stated)	L major viab 58.0 (no result: ROMK mod)
Cc1ccc2oc(-c3ccc(C)c(NC(=O)Cc4cccs4)c3)nc2c1	none
COc1ccc(S(=O)(=O)NCCc2nnc3ccc(SCc4cccnc4)nn23)cc1	none
CC(C)c1ccc(NC(=S)NCc2cccs2)cc1	WT yeast gro inh 67.4
COc1ccc(NC(=O)C(C)N2c3cccc4cccc(c34)S2(=O)=O)cc1OC (configuration not stated)	none (no result: ROMK mod)
O=C(CNC(=O)c1ccc(-c2ccccc2)cc1)OCc1c(Cl)cccc1Cl	none
COc1ccc(NS(=O)(=O)c2ccc(OC)c(OC)c2)cc1OC	none (no result: ROMK mod)
O=C(c1cc(Sc2ccc(Cl)cc2)nc2ccccc12)N1CCN(c2ccccn2)CC1	none
